Legend:
[1] = Inhibition of HCV NS5B polymerase; design: species or system Hepacivirus hominis
[2] = Cytotoxicity against human MT4 cells after 96 hrs by MTT assay; assay type: cell-based
Method in brief: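 Exponentially growing MT-4 cells seeded at 1×10^5 cells/mL in RPMI-1640 with 10% FBS and incubated with serial compound dilutions at 37 °C and 5% CO2. Viability measured by MTT after 96 h. CC50 by linear regression against untreated controls.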

[3] = test system: Human immunodeficiency virus 1; test: Antiviral activity against HIV1 3B infected in human MT4 cells assessed as inhibition of virus-induced cytopathogenicity after 4 days by MTT assay; assay type: functional, organism-based; settings: Human immunodeficiency virus 1, 3B, MT4, 96 h
Method in brief: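 MT-4 cells (1×10^4/well) in RPMI with serial compound dilutions, infected with HIV-1 IIIB at 100 CCID50 (m.o.i. 0.01). Viability measured by MTT after 4 days at 37 °C. EC50 for 50% protection from cytopathogenicity obtained by linear regression against untreated controls.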

[4] = Cytotoxicity against MDBK cells after 48 to 96 hrs by MTT assay; assay type: cell-based, Bos taurus; settings: cattle
Method in brief: (§1)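 Mock-infected MDBK (6×10^5 cells/mL, MEM-E with 10% horse serum) or BHK (1×10^6 cells/mL, MEM-E with 10% FBS) cells incubated with serial compound dilutions at 37 °C and 5% CO2. Viability measured by MTT after 48–96 h. CC50 by linear regression against untreated controls.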

[5] = Antiviral activity against BVDV1 NADL ATCC VR-534 infected in MDBK cells assessed as inhibition of virus-induced cytopathogenicity after 3 to 4 days by MTT assay; assay type: functional, cell-based, Bovine viral diarrhea virus 1-NADL; settings: Bovine viral diarrhea virus isolates and strains, ATCC VR-534, MDBK
Method in brief: (§2)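 BHK (5×10^4/well) or MDBK (3×10^4/well) cells grown to confluent monolayers overnight, infected at m.o.i. 0.01 in maintenance MEM-Earl with 0.5% inactivated FBS. Serially diluted compounds added after 1 h. Viability read by MTT after 3–4 days at 37 °C. Values are expressed as % of untreated controls, and EC50 is derived by linear regression. Duplicate samples.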

[6] = Cytotoxicity against BHK21 cells by MTT assay; assay type: cell-based, Mesocricetus auratus; settings: hamster, BHK-21 cells; method in brief: as §1
Yellow fever virus = test: Antiviral activity against Yellow fever virus 17D infected in BHK21 cells assessed as inhibition of virus-induced cytopathogenicity after 3 to 4 days by MTT assay; assay type: functional, cell-based; settings: BHK-21
[7] = test system: Mammalian orthoreovirus 1; test: Antiviral activity against Reovirus 1 3651 ATCC VR-214 infected in BHK21 cells assessed as inhibition of virus-induced cytopathogenicity after 3 to 4 days by MTT assay; assay type: functional, organism-based; settings: Mammalian orthoreovirus 1, 3651 ATCC VR-214, BHK-21; method in brief: as §2
[8] = Cytotoxicity against african green monkey Vero 76 cells after 48 to 96 hrs by MTT assay; assay type: cell-based; settings: chlorocebus sabaeus
Coxsackievirus B5 = test: Antiviral activity against Coxsackie virus type B5 Ohio-1 ATCC VR-29 infected in african green monkey Vero-76 cells assessed as reduction in viral plaque after 3 days by crystal violet staining; assay type: functional, organism-based; settings: Enterovirus B, Ohio-1 ATCC VR-29, Vero 76, 72 h
Method in brief: (§3)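 Vero-76 monolayers (2×10^5 cells/well) infected for 2 h at 50–100 PFU/well. Unadsorbed virus removed. D-MEM with 1% inactivated FBS, 0.75% methylcellulose and serial compound dilutions added. Incubation at 37 °C for 3 days (CVB-5, HSV-1) or 5 days (RSV). Fixed and stained with 50% ethanol/0.8% crystal violet, then plaques counted. EC50 by linear regression versus untreated controls.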

Poliovirus 1 = test: Antiviral activity against Polio virus type 1 strain sabin ATCC VR-1562 infected in african green monkey Vero-76 cells assessed as reduction in viral plaque after 2 days by crystal violet staining; assay type: functional, cell-based, Human poliovirus 1 strain Sabin; settings: Enterovirus C, ATCC VR-1562, Vero 76, 48 h
[9] = Antiviral activity against Human respiratory syncytial virus A2 ATCC VR-1540 infected in african green monkey Vero-76 cells assessed as reduction in viral plaque after 5 days by crystal violet staining; assay type: functional, cell-based; settings: ATCC VR-1540, Vero 76, 120 h; method in brief: as §3
[10] = test system: Vesicular stomatitis Indiana virus; test: Antiviral activity against Vesicular stomatitis virus indiana ATCC VR-1540 infected in african green monkey Vero-76 cells assessed as reduction in viral plaque after 2 days by crystal violet staining; assay type: functional, organism-based; settings: ATCC VR-1540, Vero 76, 48 h
Vaccinia virus = test: Antiviral activity against Vaccinia virus Elstree-Lister ATCC VR-1549 infected in african green monkey Vero-76 cells assessed as reduction in viral plaque after 3 days by crystal violet staining; assay type: functional, organism-based; settings: Orthopoxvirus vaccinia, Elstree-Lister ATCC VR-1549, Vero 76, 72 h
Human alphaherpesvirus 1 = test: Antiviral activity against Herpes simplex virus type 1 KOS ATCC VR-1493 infected in african green monkey Vero-76 cells assessed as reduction in viral plaque after 3 days by crystal violet staining; assay type: functional, organism-based; settings: Human alphaherpesvirus 1, KOS ATCC VR1493, Vero 76, 72 h; method in brief: as §3
Coxsackievirus B2 = test: Antiviral activity against Coxsackie virus type B2; assay type: functional, organism-based; settings: Enterovirus B

SMILES: O=C(O)c1ccc2c(c1)nc(-c1ccccn1)n2C1CCCCC1
- IC50 [1]: 4.3 µM

SMILES: O=C(O)c1ccc2c(c1)nc(-c1ccoc1)n2C1CCCCC1
- IC50 [1]: 1.6 µM

SMILES: C/C(=N\NC(N)=S)c1ccc2c(c1)nc(-c1ccc(Cl)cc1)n2C1CCCCC1
- CC50 at 96 h [2]: 17 µM
- EC50 [3]: ≥ 17 µM
- CC50 [4]: > 100 µM
- EC50 [5]: > 100 µM
- CC50 [6]: > 100 µM
- EC50 (Yellow fever virus): > 100 µM
- EC50 [7]: > 100 µM
- CC50 [8]: > 100 µM
- EC50 (Coxsackievirus B5): > 100 µM
- EC50 (Poliovirus 1): > 100 µM
- EC50 [9]: > 100 µM
- EC50 [10]: > 100 µM
- EC50 (Vaccinia virus): > 100 µM
- EC50 (Human alphaherpesvirus 1): > 100 µM

SMILES: CC(=O)c1ccc2c(c1)nc(-c1ccccc1)n2C1CCCCC1
- CC50 at 96 h [2]: 37 µM
- EC50 [3]: > 37 µM
- CC50 [4]: > 100 µM
- EC50 [5]: 60 µM
- CC50 [6]: 100 µM
- EC50 (Yellow fever virus): 13.2 µM
- EC50 [7]: > 100 µM
- CC50 [8]: 80 µM
- EC50 (Coxsackievirus B5): > 80 µM
- EC50 (Poliovirus 1): > 80 µM
- EC50 [9]: 25 µM
- EC50 [10]: > 80 µM
- EC50 (Vaccinia virus): > 80 µM
- EC50 (Human alphaherpesvirus 1): > 80 µM

SMILES: CC(=O)c1ccc2c(c1)nc(-c1ccc(Cl)cc1)n2C1CCCCC1
- CC50 at 96 h [2]: 58 µM
- EC50 [3]: > 58 µM
- CC50 [4]: > 100 µM
- EC50 [5]: 23 µM
- CC50 [6]: > 100 µM
- EC50 (Yellow fever virus): > 100 µM
- EC50 [7]: > 100 µM
- CC50 [8]: > 100 µM
- EC50 (Coxsackievirus B5): > 100 µM
- EC50 (Poliovirus 1): > 100 µM
- EC50 [9]: > 100 µM
- EC50 [10]: > 100 µM
- EC50 (Vaccinia virus): > 100 µM
- EC50 (Human alphaherpesvirus 1): > 100 µM

SMILES: CC(=O)c1ccc2c(c1)nc(-c1ccc(C(F)(F)F)cc1)n2C1CCCCC1
- CC50 at 96 h [2]: 41 µM
- EC50 [3]: > 41 µM
- CC50 [4]: 52 µM
- EC50 [5]: 23 µM
- CC50 [6]: 33 µM
- EC50 (Yellow fever virus): > 33 µM
- EC50 [7]: > 33 µM
- CC50 [8]: 35 µM
- EC50 (Coxsackievirus B5): > 35 µM
- EC50 (Poliovirus 1): > 35 µM
- EC50 [9]: 20 µM
- EC50 [10]: > 35 µM
- EC50 (Vaccinia virus): > 35 µM
- EC50 (Human alphaherpesvirus 1): > 35 µM

SMILES: COc1ccc(-c2nc3cc(C(C)=O)ccc3n2C2CCCCC2)cc1
- CC50 at 96 h [2]: 27 µM
- EC50 [3]: > 27 µM
- CC50 [4]: > 100 µM
- EC50 [5]: 21 µM
- CC50 [6]: > 100 µM
- EC50 (Yellow fever virus): 13.4 µM
- EC50 [7]: > 100 µM
- CC50 [8]: 30 µM
- EC50 (Coxsackievirus B5): > 30 µM
- EC50 (Poliovirus 1): > 30 µM
- EC50 [9]: > 30 µM
- EC50 [10]: > 30 µM
- EC50 (Vaccinia virus): > 30 µM
- EC50 (Human alphaherpesvirus 1): > 30 µM

SMILES: COc1ccc(-c2nc3cc(C(C)=O)ccc3n2C2CCCCC2)c(OC)c1
- CC50 at 96 h [2]: 21 µM
- EC50 [3]: > 21 µM
- CC50 [4]: 21 µM
- EC50 [5]: > 21 µM
- CC50 [6]: 8.5 µM
- EC50 (Yellow fever virus): > 8.5 µM
- EC50 [7]: > 85 µM
- CC50 [8]: 70 µM
- EC50 (Coxsackievirus B5): > 70 µM
- EC50 (Poliovirus 1): > 70 µM
- EC50 [9]: > 70 µM
- EC50 [10]: > 70 µM
- EC50 (Vaccinia virus): > 70 µM
- EC50 (Human alphaherpesvirus 1): > 70 µM

SMILES: C/C(=N\NC(N)=S)c1ccc2c(c1)nc(-c1ccccc1)n2C1CCCCC1
- CC50 at 96 h [2]: 20 µM
- EC50 [3]: 10 µM
- CC50 [4]: 24 µM
- EC50 [5]: 4.5 µM
- CC50 [6]: 38 µM
- EC50 (Yellow fever virus): 9 µM
- EC50 [7]: > 38 µM
- CC50 [8]: 20 µM
- EC50 (Coxsackievirus B5): > 20 µM
- EC50 (Poliovirus 1): > 20 µM
- EC50 [9]: > 20 µM
- EC50 [10]: > 20 µM
- EC50 (Vaccinia virus): > 20 µM
- EC50 (Human alphaherpesvirus 1): > 20 µM

SMILES: C/C(=N\NC(N)=S)c1ccc2c(c1)nc(-c1ccc(C(F)(F)F)cc1)n2C1CCCCC1
- CC50 at 96 h [2]: 30 µM
- EC50 [3]: ≥ 30 µM
- CC50 [4]: > 100 µM
- EC50 [5]: > 100 µM
- CC50 [6]: > 100 µM
- EC50 (Yellow fever virus): > 100 µM
- EC50 [7]: > 100 µM
- CC50 [8]: > 100 µM
- EC50 (Coxsackievirus B5): > 100 µM
- EC50 (Poliovirus 1): > 100 µM
- EC50 [9]: > 100 µM
- EC50 [10]: > 100 µM
- EC50 (Vaccinia virus): > 100 µM
- EC50 (Human alphaherpesvirus 1): > 100 µM

SMILES: COc1ccc(-c2nc3cc(/C(C)=N/NC(N)=S)ccc3n2C2CCCCC2)c(OC)c1
- CC50 at 96 h [2]: 17 µM
- EC50 [3]: ≥ 17 µM
- CC50 [4]: > 100 µM
- EC50 [5]: 4 µM
- CC50 [6]: 17 µM
- EC50 (Yellow fever virus): > 17 µM
- EC50 [7]: > 17 µM
- CC50 [8]: 20 µM
- EC50 (Coxsackievirus B5): > 20 µM
- EC50 (Poliovirus 1): > 20 µM
- EC50 [9]: > 20 µM
- EC50 [10]: > 20 µM
- EC50 (Vaccinia virus): > 20 µM
- EC50 (Human alphaherpesvirus 1): > 20 µM

SMILES: C/C(=N\NC(N)=S)c1ccc2[nH]c(-c3ccoc3)nc2c1
- CC50 at 96 h [2]: 86 µM
- EC50 [3]: > 86 µM
- CC50 [4]: > 100 µM
- EC50 [5]: 8 µM
- CC50 [6]: > 100 µM
- EC50 (Yellow fever virus): > 100 µM
- EC50 [7]: > 100 µM
- CC50 [8]: 100 µM
- EC50 (Coxsackievirus B5): > 100 µM
- EC50 (Poliovirus 1): 100 µM
- EC50 [9]: > 100 µM
- EC50 [10]: > 100 µM
- EC50 (Vaccinia virus): > 100 µM
- EC50 (Human alphaherpesvirus 1): > 100 µM

SMILES: CC(=O)c1ccc2[nH]c(-c3ccc(-c4ccc([N+](=O)[O-])cc4)cc3)nc2c1
- EC50 (Yellow fever virus): 0.5 µM
- EC50 (Coxsackievirus B2): 1 µM

SMILES: Nc1ccc(/C=C/c2nc3ccccc3[nH]2)cc1
- EC50 (Coxsackievirus B2): 7 µM

SMILES: Nc1ccc(/C=C/c2nc3cc(Cl)ccc3[nH]2)cc1
- EC50 (Coxsackievirus B2): 7 µM

From ChEMBL document CHEMBL2034874, “5-acetyl-2-arylbenzimidazoles as antiviral agents. Part 4” (Eur J Med Chem, 2012)
